This is an account of results in ChEMBL document CHEMBL1124562, “(3-Amino-2-oxoalkyl)phosphonic acids and their analogues as novel inhibitors of D-alanine:D-alanine ligase” (J Med Chem, 1989).

Each structure is given as a SMILES string.

In assay [1] the test system is Enterococcus faecalis. Briefly: Percent inhibition of DAla-DAla Ligase at 10e-3 M of the compound. In short, it runs like this:
(§1)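 Enzyme was a 50% ammonium sulphate fraction from sonicated Streptococcus faecalis ATCC 8043 extract (0.38 units/mg). Inhibitor was preincubated 40 min at room temperature with enzyme, 0.008 M MgCl2, 0.01 M KCl and 0.05 M Tris-Cl pH 7.9. Then 0.005 M ATP and 0.005 M (14C-1)-D-alanine were added and the mix held 30 min at 37 °C. Radiolabelled product was resolved by silica TLC and integrated.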

A short description of assay [2]: Inhibition of DAla-DAla Ligase by the compound. More on the design: species or system Enterococcus faecalis. In short, it runs like this: as §1
The nature of assay [3]: Inhibition of D-Alanine-D-Alanine Ligase Ligase by the compound. Also on record: species or system Enterococcus faecalis. An outline of the steps:
as §1

For assay [4], the system named is Enterococcus faecalis. Briefly: Percent inhibition of D-Alanine-D-Alanine Ligase at 10e-3 M of the compound. An outline of the steps: as §1
Assay [5] can be described thus: Inhibition of DAla-DAla Ligase at 10e -3 M of the compound. More on the design: species or system Enterococcus faecalis. An outline of the steps:
as §1

Assay [6] deals with Enterococcus faecalis. Description: Percent inhibition of DAla-DAla Ligase at 10e -3 M of the compound. In short, it runs like this: as §1

Turning to `C[C@@H](N)C(=O)CP(=O)(O)O`, the inhibition in the assay on Enterococcus faecalis [1] is 71%. Moreover, affinity in assay [2] was put at a Ki of 510 µM.
`NC(CCC(=O)CP(=O)(O)O)C(=O)O` (centres undefined) gave a Ki in assay [3] of 500 µM.
On to `CC(C(=O)[C@@H](C)N)P(=O)(O)O` (some centres undefined), for which the inhibition in the assay on Enterococcus faecalis [4] came to 18%.
Same read-out and setting: for `C[C@@H](N)C(=O)CCP(=O)(O)O` the value was 10%.
With `C[C@@H](N)P(=O)(O)O`, the IC50 in assay [5] was 930 µM.
Molecule `C[C@@H](N)/C=C/P(=O)(O)O` came in with an inhibition with Enterococcus faecalis [6] of 24%.
As for `CC[C@@H](N)C(=O)CP(=O)(O)O`, in the assay with Enterococcus faecalis [4], the inhibition amounted to 26%.
Molecule `C[C@@H](N)C(=O)NP(=O)(O)O` showed an inhibition in the assay on Enterococcus faecalis [6] of 85%. In assay [2], this molecule came in with a Ki of 50 µM.
On to `C[C@H](N)C(=O)CP(=O)(O)O`, for which the inhibition in the assay with Enterococcus faecalis [4] is 14%.
The same measure, in the same setting: under `C[C@@H](N)C(O)CP(=O)(O)O` (some centres undefined) stands 25%.
`N[C@@H]1CONC1=O` [CYCLOSERINE]: affinity in assay [2] was put at a Ki of 250 µM.
In the assay on Enterococcus faecalis [4], `C[C@@H](N)C(O)C(O)P(=O)(O)O` (some centres undefined) yielded an inhibition of 32%.

The term inhibition denotes how much of the control response was suppressed. A higher inhibition goes with a strong effect. The Ki is a dissociation constant, usually derived from enzyme kinetics or from competition with a known ligand. The low end stands for tighter binding, the high end for weaker binding. As usually defined, the IC50 is the concentration needed to halve the response being measured.
